Laboratory results from ChEMBL document CHEMBL1129373, “Synthesis and evaluation of pregnane derivatives as inhibitors of human testicular 17 alpha-hydroxylase/C17,20-lyase” (J Med Chem, 1996).

What follows are compounds tested against T1, Steroid 17-alpha-hydroxylase/17,20 lyase (Homo sapiens, UniProt P05093) (assay: Inhibition of human testicular steroid 17-alpha-hydroxylase). Conditions: not given; call rule not given here.
T1 sequence (P05093 whole entry): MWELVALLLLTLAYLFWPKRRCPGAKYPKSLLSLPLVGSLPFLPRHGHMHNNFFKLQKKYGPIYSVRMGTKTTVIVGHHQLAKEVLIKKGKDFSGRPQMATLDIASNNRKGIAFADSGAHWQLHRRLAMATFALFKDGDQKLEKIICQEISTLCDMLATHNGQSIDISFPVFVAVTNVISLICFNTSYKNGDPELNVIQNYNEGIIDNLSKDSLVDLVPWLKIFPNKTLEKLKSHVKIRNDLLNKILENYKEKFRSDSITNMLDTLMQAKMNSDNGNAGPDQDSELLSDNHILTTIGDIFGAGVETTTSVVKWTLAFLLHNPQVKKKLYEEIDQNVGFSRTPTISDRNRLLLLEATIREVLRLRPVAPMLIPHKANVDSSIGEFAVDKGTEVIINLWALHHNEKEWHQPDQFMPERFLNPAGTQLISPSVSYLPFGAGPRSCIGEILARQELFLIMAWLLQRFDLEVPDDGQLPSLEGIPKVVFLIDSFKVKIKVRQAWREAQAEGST
Method in brief: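 Human testicular microsomes (from orchidectomy testes, stored −70 °C, diluted in 0.1 M phosphate buffer; ca. 90 μg protein) incubated with [7-³H]pregnenolone (400 nM), NADPH-generating system and four to five inhibitor concentrations, pH 7.4, under oxygen, 5 min, 34 °C. Reverse-phase HPLC with radioactivity counting; hydroxylase activity from conversion to 17α-hydroxypregnenolone plus DHEA. IC50 by nonlinear regression; duplicates, repeated at least once.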

Q: How did the IC50 turn out when C#C[C@]1(O)CCC2C3CCC4=CC(=O)CC[C@]4(C)C3CC[C@@]21C (stereo partly specified) was run?
A: The IC50 was “No inhibition”.

Q: C/C(=N\N(C)C)C1CCC2C3CC=C4C[C@@H](O)CC[C@]4(C)C3CC[C@]12C (stereo partly specified) was tested. Which IC50 did it give?
A: The IC50 was “No inhibition”.

Same assay, conditions: read-out: IC50

Q: With C[C@@H](C#N)C1CCC2C3CCC4=CC(=O)CC[C@]4(C)C3CC[C@@]21C (stereo partly specified) as the compound, how does the IC50 read?
A: The IC50 was 1.1 µM.

Q: For CC(O)C1CCC2C3CC=C4C[C@@H](O)CC[C@]4(C)C3CC[C@]12C (stereo partly specified), which IC50 is on record?
A: Its IC50 is 0.72 µM.

Q: C[C@@H](C=O)C1CCC2C3CCC4=CC(=O)CC[C@]4(C)C3CC[C@@]21C (stereo partly specified) was tested. Which IC50 did it give?
A: Its IC50 is 0.23 µM.

Q: Which IC50 does the source give for C[C@@H](O)C1CCC2C3CCC4=CC(=O)CC[C@]4(C)C3CC[C@@]21C (stereo partly specified) here?
A: The IC50 was 0.49 µM.

Q: Which IC50 does the source give for CN(C=O)C1CCC2C3CCC4=CC(=O)CC[C@]4(C)C3CC[C@@]21C (stereo partly specified) here?
A: The IC50 was 0.8 µM.

Q: With C[C@]12CCC3C(CC=C4C[C@@H](O)CC[C@@]43C)C1CCC2[C@]1(C)CO1 (stereo partly specified) as the compound, how does the IC50 read?
A: Its IC50 is 0.73 µM.

Q: For CC(=O)C1=CCC2C3CC=C4C[C@@H](O)CC[C@]4(C)C3CC[C@]12C (stereo partly specified), which IC50 is on record?
A: Its IC50 is 0.51 µM.

Q: C[C@@H](O)C1CCC2C3CC=C4C[C@@H](O)CC[C@]4(C)C3CC[C@@]21C (stereo partly specified) was tested. Which IC50 did it give?
A: The IC50 was 0.18 µM.

Q: With C#CC1CCC2C3CC=C4C[C@@H](O)CC[C@]4(C)C3CC[C@]12C (stereo partly specified) as the compound, how does the IC50 read?
A: Its IC50 is 3.56 µM.

Q: C/C(=N\N(C)C)C1=CCC2C3CC=C4C[C@@H](O)CC[C@]4(C)C3CC[C@]12C (stereo partly specified) was tested. Which IC50 did it give?
A: Its IC50 is 43.7 µM.

Q: Which IC50 does the source give for C/C(=N/O)C1=CCC2C3CC=C4C[C@@H](O)CC[C@]4(C)C3CC[C@]12C (stereo partly specified) here?
A: Its IC50 is 0.016 µM.

Q: With C[C@@H](N)[C@H]1CC[C@H]2[C@@H]3CC=C4C[C@@H](O)CC[C@]4(C)[C@H]3CC[C@]12C as the compound, how does the IC50 read?
A: The IC50 was 9.8 µM.

Q: With C[C@@H](O)[C@H]1CC[C@H]2[C@@H]3CCC4=CC(=O)CC[C@]4(C)[C@H]3CC[C@]12C as the compound, how does the IC50 read?
A: The IC50 was 2.84 µM.

Q: How did the IC50 turn out when C[C@H](N)[C@H]1CC[C@H]2[C@@H]3CC=C4C[C@@H](O)CC[C@]4(C)[C@H]3CC[C@]12C was run?
A: Its IC50 is 89.8 µM.

Q: How did the IC50 turn out when C[C@@H](/C=N/O)[C@H]1CC[C@H]2[C@@H]3CCC4=CC(=O)CC[C@]4(C)[C@H]3CC[C@]12C was run?
A: The IC50 was 5.98 µM.

Q: How did the IC50 turn out when C/C(=N\N)[C@H]1CC[C@H]2[C@@H]3CC=C4C[C@@H](O)CC[C@]4(C)[C@H]3CC[C@]12C was run?
A: Its IC50 is 9.98 µM.

Q: With C/C(C#N)=C1/CCC2C3CCC4=CC(=O)CC[C@]4(C)C3CC[C@]12C (stereo partly specified) as the compound, how does the IC50 read?
A: Its IC50 is 1.22 µM.

Q: C[C@]12CC[C@H](O)CC1=CCC1C2CC[C@]2(C)/C(=N/N)CCC12 (stereo partly specified) was tested. Which IC50 did it give?
A: The IC50 was 6.48 µM.

Q: How did the IC50 turn out when C/C(=N/O)C1CCC2C3CC=C4C[C@@H](O)CC[C@]4(C)C3CC[C@]12C (stereo partly specified) was run?
A: The IC50 was 0.53 µM.

Q: With C[C@]12CC[C@H](O)CC1=CCC1C2CC[C@]2(C)/C(=N/O)CCC12 (stereo partly specified) as the compound, how does the IC50 read?
A: Its IC50 is 13.5 µM.

Q: C=CC1CCC2C3CC=C4C[C@@H](O)CC[C@]4(C)C3CC[C@]12C (stereo partly specified) was tested. Which IC50 did it give?
A: Its IC50 is 2.88 µM.

Q: Which IC50 does the source give for CC(=O)C1=CCC2C3CCC4=CC(=O)CC[C@]4(C)C3CC[C@]12C (stereo partly specified) here?
A: The IC50 was 1.77 µM.

The compounds below were run against T1, Steroid 17-alpha-hydroxylase/17,20 lyase (assay: Inhibition of human testicular C17,20-lyase, cytochrome P450 17A1; No inhibition). Conditions: not given.

Q: For C#C[C@]1(O)CCC2C3CCC4=CC(=O)CC[C@]4(C)C3CC[C@@]21C (stereo partly specified), which IC50 is on record?
A: Its IC50 is “Not Active”.

Q: With C/C(=N\N(C)C)C1CCC2C3CC=C4C[C@@H](O)CC[C@]4(C)C3CC[C@]12C (stereo partly specified) as the compound, how does the IC50 read?
A: The IC50 was “Not Active”.
